Screening results deposited in PubChem BioAssay by several laboratories.
CHT inh = inhibitors of human choline transporter CHT; Q9GZV3; CHT-expressing cells, membrane potential dye, choline response; active compounds read low; B-score at 10 µM; 310,000 compounds, 0.86% hits; AID 488975;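 active means B-score over 3 SD under the library average, and starting fluorescence ratio not unusually high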;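 further: choline stimulus applied at its EC90 after an EC20 pre-addition; B-score computed on integrated fluorescence ratio after choline addition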
CHT allo act = human CHT allosteric activation | Q9GZV3 | CHT-expressing cells, membrane potential dye, choline EC20; active compounds read high; LV-AA mutant CHT in HEK293 cells | B-score at 10 µM | 310,000 compounds, 0.49% hits;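 active means initial fluorescence not abnormally high and integrated response B-score, plate-corrected, over 3 SD above library mean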
pCIP destab = lowers stability of the mouse p/CIP coactivator protein; Q05BA5; F442A p/CIP-EGFP cells, EGFP fluorescence, 16 h; decrease of EGFP signal, % at 10 µM; 290,000 compounds, 0.01% hits; AID 1984;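 active means EGFP signal decrease of at least 30% at 10 µM or well 3 SD below plate mean, unless failing retest; inactive means the rest, including hits failing retest or dose response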
Target sequence (Q05BA5 1-1403): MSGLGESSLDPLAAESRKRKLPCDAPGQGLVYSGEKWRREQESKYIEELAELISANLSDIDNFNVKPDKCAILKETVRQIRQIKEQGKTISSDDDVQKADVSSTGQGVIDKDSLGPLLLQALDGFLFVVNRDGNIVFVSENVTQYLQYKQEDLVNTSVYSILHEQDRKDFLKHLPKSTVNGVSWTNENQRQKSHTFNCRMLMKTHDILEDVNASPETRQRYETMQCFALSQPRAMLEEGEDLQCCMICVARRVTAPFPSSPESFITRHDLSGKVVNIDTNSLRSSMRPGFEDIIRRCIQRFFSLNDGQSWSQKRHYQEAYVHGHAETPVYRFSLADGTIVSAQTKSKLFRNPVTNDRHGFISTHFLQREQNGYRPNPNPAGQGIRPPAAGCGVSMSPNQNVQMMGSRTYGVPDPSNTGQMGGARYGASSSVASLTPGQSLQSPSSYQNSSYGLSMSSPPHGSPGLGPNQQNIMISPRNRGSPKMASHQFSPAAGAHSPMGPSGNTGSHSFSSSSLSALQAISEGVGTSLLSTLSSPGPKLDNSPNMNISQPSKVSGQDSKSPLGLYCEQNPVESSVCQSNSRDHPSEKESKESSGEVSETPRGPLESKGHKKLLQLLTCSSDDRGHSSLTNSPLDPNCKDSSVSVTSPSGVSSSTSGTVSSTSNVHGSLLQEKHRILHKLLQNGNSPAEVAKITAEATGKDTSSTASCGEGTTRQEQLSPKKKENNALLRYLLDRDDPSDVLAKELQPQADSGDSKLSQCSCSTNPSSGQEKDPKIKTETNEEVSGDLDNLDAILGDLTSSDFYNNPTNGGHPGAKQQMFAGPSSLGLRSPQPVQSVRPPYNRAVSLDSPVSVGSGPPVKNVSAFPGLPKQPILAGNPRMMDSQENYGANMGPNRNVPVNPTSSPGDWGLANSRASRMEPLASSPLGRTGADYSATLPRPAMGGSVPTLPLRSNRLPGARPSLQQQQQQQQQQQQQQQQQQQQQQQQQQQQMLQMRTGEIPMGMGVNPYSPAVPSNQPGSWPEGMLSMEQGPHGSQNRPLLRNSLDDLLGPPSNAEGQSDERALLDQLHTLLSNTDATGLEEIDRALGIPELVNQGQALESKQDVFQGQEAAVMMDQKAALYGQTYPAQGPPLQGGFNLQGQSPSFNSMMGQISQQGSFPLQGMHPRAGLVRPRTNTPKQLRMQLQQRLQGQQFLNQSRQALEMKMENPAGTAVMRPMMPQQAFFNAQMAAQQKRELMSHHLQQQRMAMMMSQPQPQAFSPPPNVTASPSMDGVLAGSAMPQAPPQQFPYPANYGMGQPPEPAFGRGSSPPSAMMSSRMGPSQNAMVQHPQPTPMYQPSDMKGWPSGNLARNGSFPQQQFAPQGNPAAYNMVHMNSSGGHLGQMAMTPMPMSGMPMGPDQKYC
GPR7 antagonist = antagonists of human GPR7 (neuropeptides B/W receptor 1). AID 1861. P48145. inhibition, % at 4.4 µM. GPR7-expressing cells, fluorescence antagonist assay. 290,000 compounds, 1.1% hits; in the data active means inhibition above about 16%, passing the limit was not always enough;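 further: cells stimulated with the agonist NPW; 0% = agonist with vehicle and 100% = vehicle without agonist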
T cell HTS = T cell immune modulation candidate. 330,000 compounds, 0.068% hits. 2C CD8+ T cell-vesicle binding, flow cytometry; active compounds read low. response (vesicle binding), % at 7 µM;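 active means response, share of CD8 T cells binding vesicles, and their 90th percentile fluorescence all below set limits, cut at about 80% in these data, passing the limit was not always enough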;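 further: values below 100% mean blocked vesicle binding to the CD8+ T cells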
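Read-out – percent CD8+ FL2 mean versus row control · System – murine 2C transgenic CD8+ T lymphocytes · Times – 1.5 h cell–vesicle binding at 37 °C, then 20 min icy labelling · Control set – naked vesicles low, QL9 vesicles with vehicle high · Detection – cytometric PE anti-B7-1 and Alexa647 anti-CD8 signals after 1% paraformaldehyde fixation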
DSG3 Ab inh = blocks pemphigus antibody binding to human desmoglein-3; P32926; DSG3-coupled beads, scFv-anti-DSG3-GFP binding, flow cytometry; active compounds read low; binding (percent of control), % at 10 µM; 310,000 compounds, 0.48% hits; AID 588358;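 active means binding more than 3 SD below its plate's average and above zero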;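 further: hits lower antibody fragment binding to DSG3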
CHT activ conf = confirmation of human choline transporter (CHT) activators; AID 504833; CHT-expressing cells, membrane potential dye fluorescence (FDSS); % of choline EC20–EC90 response window; HEK293 expressing CHT LV-AA mutant; choline added at its EC20; shares compounds with CHT allo act; activation, % at 10 µM; 2,500 compounds, 91% hits;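 active means primary screen active, with duplicate mean activation above negative control mean plus 3 SD, cut at about 11% in these data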
HEK293 MP dye = counter-screen for CHT activators: effect in parental HEK293 cells | ratio readout change at 10 µM, hits read low | membrane potential dye fluorescence (FDSS); measured after EC20 choline addition | 2,500 compounds, 62% hits | AID 623908 | shares compounds with CHT allo act;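 active means duplicate-averaged ratio beyond 3 SD from buffer wells, up or down, though filed actives are nearly all decreases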
* = called active by the depositor; i = inactive; x = not tested or not shown. Sampled rows, rich in hits. Any-hit rate of the full collection: about 2.3%.

SMILES | CHT inh | CHT allo act | pCIP destab | GPR7 antagonist | T cell HTS | DSG3 Ab inh | CHT activ conf | HEK293 MP dye
CCOC(=O)c1c(C)nc2ccccc2c1-c1ccccc1 | i | i | -24 | -14 | 384 | 112 | 16* | i
CNC(=O)c1ccc(Nc2nnc(C)c3ccccc23)cc1 | i | i | 5 | -22 | 304 | 107 | 47* | -48*
CC(=O)c1cccc(NC(=O)c2cc3ccccn3n2)c1 | i | i | 0 | -11 | 561 | 105 | 35* | -27*
COc1ccc(N2C(=O)CSC2c2ccc(F)cc2)cc1 (centres undefined) | i | i | -8 | 11 | 304 | 102 | x | x
CCN(CC)S(=O)(=O)c1cc(C(=O)Nc2cc(S(=O)(=O)N3CCOCC3)ccc2N2CCN(C)CC2)ccc1C | x | x | x | x | x | 101 | x | x
Cc1ccccc1Nc1c(-c2ccc(N3CCOCC3)cc2)nc2ncccn12 | i | i | -9 | -19 | 306 | 91 | 25* | -53*
O=C(O)C(c1ccccc1)C1CCCCC1O (centres undefined) | x | x | x | x | x | 93 | x | x
CN1C(=O)c2c(sc3c2CC(C)(C)SC3)N2CCN=C12 | i | 15* | -28 | x | 273 | 105 | 60* | -55*
Cc1nnc(N2CCC(C(=O)N3CCCCC3)CC2)c2nn(-c3ccc(Cl)cc3)c(C)c12 | i | i | 0 | 9 | 334 | 102 | 39* | i
COc1cccc(CNC(=O)CCC2CCCN(c3cc(C)nc(N)n3)C2)c1 (centres undefined) | i | i | -1 | -6 | 167 | 101 | x | x
CN1CCN(S(=O)(=O)c2cccc(C(=O)NC3CCCC3)c2)CC1 | i | i | x | x | 167 | 97 | x | x
N/C(=N\OC(=O)c1ccncc1)c1cccc([N+](=O)[O-])c1 | i | 7.3* | 7 | 11 | 278 | 118 | 37* | -46*
CC(=O)Nc1ccc(NC(=O)CSc2nnc(N)n2-c2ccccc2)cc1 | x | x | x | x | x | 99 | x | x
CCOC(=O)c1c(NC(=O)Cc2ccccc2)sc2c1CCN(CC)C2 | i | i | 4 | -3 | 594 | 111 | 34* | -35*
CC(C)CC1C(=O)N(Cc2cn(CCC3OCCCO3)nn2)CCS(=O)(=O)N1Cc1ccc(-c2ccncc2)cc1 (centres undefined) | x | x | x | x | x | 100 | x | x
COc1ccc(NC(=O)Nc2ccc(OC)cc2)cc1 | i | i | -7 | -10 | 239 | 94 | x | x
Cc1cc2nc3ccc(N(C)C)cc3nc2cc1N | i | i | x | x | 476 | x | 30* | -24*
CCOc1ccc(C(=O)NCCc2ccccc2)cc1 | i | i | 0 | 23 | 256 | 118 | x | x
O=C(c1ccco1)N1CCN(C(=O)C2Cc3ccccc3CN2S(=O)(=O)c2ccc(F)cc2)CC1 (centres undefined) | i | i | -24 | 15 | 441 | 108 | x | x
COCCSc1ccccc1C(=O)Nc1cc(C)cc(C)c1 | i | i | 15 | -8 | 414 | 99 | x | x
CCOC(=O)N1CCN(c2nc(-c3cccs3)nc3ccccc23)CC1 | i | 6.7* | -8 | 0 | 608 | 95 | 30* | i
COCCCNC(=O)/C(C#N)=C/c1c(N2CCN(C)CC2)nc2c(C)cccn2c1=O | i | 6.9* | -5 | 7 | 101 | 98 | 52* | -56*
C#CCN(C(=O)C1CCC(=O)N(CCc2cccc(F)c2)C1)C1CCCCC1 (centres undefined) | x | x | x | x | x | 100 | x | x
Cc1ccc(-c2c3c(=O)n(C)c(=O)n(C)c3cn2CCCN2CCOCC2)cc1 | i | 8.1* | 4 | -2 | 159 | 102 | 70* | -68*
Cc1ccc(C(=O)Nc2cccc(NC(=O)c3cccs3)c2)c(C)c1 | i | i | 0 | -8 | 228 | 114 | x | x
SMILES | CHT inh | CHT allo act | pCIP destab | GPR7 antagonist | T cell HTS | DSG3 Ab inh | CHT activ conf | HEK293 MP dye
CC(=O)N1CC2(CC(c3ccc(Cl)cc3Cl)=NO2)CN1c1cccc(Cl)c1 (centres undefined) | x | x | x | x | x | 101 | x | x
O=c1c(CO)cc(CO)cc(CO)c1O | i | i | 0 | 17 | 71 | 84 | x | x
O=c1cc(-c2ccncc2)oc2ccccc12 | i | i | 0 | -2 | 415 | 100 | 46* | -49*
CC1CN(CCN2CC(C)N(C=O)CC2C)C(C)CN1C=O (centres undefined) | x | x | x | x | x | 96 | x | x
CCOC(=O)Nc1nc(-c2ccccc2)c(C(=O)c2ccc(Cl)cc2)s1 | i | i | -16 | 8 | 275 | 105 | 35* | i
Cc1noc(C)c1NC(=O)N(C)C[C@H]1OCc2cnnn2CCCC(=O)N([C@@H](C)CO)C[C@H]1C | x | x | x | x | x | 103 | x | x
CC[C@H](C)Cc1cn([C@@H](CCCN=C(NC(=O)OC(C)(C)C)NC(=O)OC(C)(C)C)C(=O)NCCCCCCCCCCC(=O)N2CCN(C(=O)OC(C)(C)C)CC2)nn1 | i | i | x | x | 612 | 114 | x | x
Cc1ccc(S(=O)(=O)N2CC3(O)CN(C(=O)OC(C)C)N(C(=O)OC(C)C)CC3(OC(=O)NCc3ccccc3)C2)cc1 (centres undefined) | x | x | x | x | x | 104 | x | x
O=[N+]([O-])c1cc(F)cc(F)c1Nc1ccc(F)cc1 | x | x | x | x | x | 103 | x | x
CCc1ccc(-n2cc(-c3ccc(F)cc3)[n+]3c2SCCC3)cc1 | i | 14* | -3 | 17 | 149 | 109 | 82* | i
N#Cc1nc(Cc2ccccc2)oc1N1CCC(Cc2ccccc2)CC1 | i | i | -15 | 4 | 202 | 96 | x | x
COc1ccc(C)cc1Nc1n[n+](-c2ccccc2)c(-c2ccc(SC)cc2)s1 | i | 7.8* | -15 | 15 | 176 | 101 | 46* | i
Cc1cccn2c(=O)c3cc(C(=O)NC4CCS(=O)(=O)C4)sc3nc12 (centres undefined) | i | 6.4* | -19 | -5 | 584 | 94 | 51* | -43*
CC(CNC(=O)CN(C)CC(=O)Nc1ccccc1Br)c1ccccc1 (centres undefined) | x | x | x | x | x | 95 | x | x
Cc1ccccc1Nc1c(-c2ccc(N3CCOCC3)cc2)nc2cnccn12 | i | 9.4* | -18 | -16 | 0 | 91 | 29* | -55*
O=C(O)CCCN1C(=O)C2C3CCC(C3)C2C1=O (centres undefined) | x | x | x | x | x | 102 | x | x
CCCCCCCN1C(N(C)C)=NC[C@@H]1Cc1ccccc1 | i | 6.8* | x | x | 147 | 107 | 25* | i
CC1=N/C(=C\c2ccc(OC(C)C)cc2)C(=O)N1c1ccc(C(=O)O)cc1 | i | i | 2 | 5 | 226 | 86 | x | x
O=C(c1ccccc1)C(CN1CCCCC1)c1ccccc1 (centres undefined) | x | x | x | x | x | 123 | x | x
